Assay results from ChEMBL document CHEMBL1140232, “Surprising alteration of antibacterial activity of 5"-modified neomycin against resistant bacteria” (2008).
In brackets after ≈: the same amount, converted by molar mass.

Columns and labels:
Escherichia coli [1] = assay: Antibacterial activity against aminoglycoside-susceptible Escherichia coli TG1 after 12 to 18 hrs; assay type: functional
Method in brief: (§1)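 Broth microdilution. Bacterial suspension adjusted with broth to absorbance 0.08–0.1 at 625 nm, diluted further in broth, and mixed in wells with 2-fold serial dilutions of compound. Plates incubated at 35°C for 12–18 h. MIC is the lowest concentration inhibiting growth; each determination repeated at least three times.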

Enterococcus [2] = assay: Activity of Enterococcus APH(3')-3a
Escherichia coli [3] = assay: Antibacterial activity against Escherichia coli TG1 pSF815 plasmid encoded for AAC(6')/APH(2') after 12 to 18 hrs; assay type: functional; method in brief: as §1
Escherichia coli [4] = assay: Antibacterial activity against Escherichia coli TG1 pTZ19U-3 plasmid encoded for APH(3')-1 after 12 to 18 hrs; assay type: functional; method in brief: as §1
Staphylococcus aureus = assay: Antibacterial activity against aminoglycoside-susceptible Staphylococcus aureus ATCC 25923 after 12 to 18 hrs; assay type: functional; method in brief: as §1
Enterococcus [5] = assay: Ratio of kcat to Km of Enterococcus APH(3')-3a
Escherichia coli [6] = assay: Antibacterial activity against Escherichia coli TG1 pET28a plasmid encoded for APH(3')-3a after 12 to 18 hrs; assay type: functional; method in brief: as §1
Escherichia coli [7] = assay: Antibacterial activity against aminoglycoside-susceptible Escherichia coli ATCC 25922 after 12 to 18 hrs; assay type: functional; method in brief: as §1

Row | Compound | MIC (Escherichia coli [1]) | Km (Enterococcus [2]) | Vmax (Enterococcus [2]) | kcat (Enterococcus [2]) | MIC (Escherichia coli [3]) | MIC (Escherichia coli [4]) | MIC (Staphylococcus aureus) | kcat/Km (Enterococcus [5]) | MIC (Escherichia coli [6]) | MIC (Escherichia coli [7])
1 | NC[C@@H]1O[C@H](O[C@H]2[C@@H](O)[C@H](O[C@@H]3[C@@H](O)[C@H](N)C[C@H](N)[C@H]3O[C@H]3O[C@H](CN)[C@@H](O)[C@H](O)[C@H]3N)O[C@@H]2Cn2cc(CNC(=O)[C@@H]3CCCN3)nn2)[C@H](N)[C@@H](O)[C@@H]1O | 16 µg/mL (≈ 20.2 µM) | 175 µM | 0.4 µmol/min/mg | 0.2 s⁻¹ | 16 µg/mL (≈ 20.2 µM) | ≥ 2000 µg/mL | 2 µg/mL (≈ 2.53 µM) | 0.14 ×10⁴ /M/s | 64 µg/mL (≈ 80.8 µM) | 16 µg/mL (≈ 20.2 µM)
2 | NCC[C@H](O)C(=O)NC[C@H]1O[C@@H](O[C@@H]2[C@@H](O)[C@H](N)C[C@H](N)[C@H]2O[C@H]2O[C@H](CN)[C@@H](O)[C@H](O)[C@H]2N)[C@H](O)[C@@H]1O[C@H]1O[C@@H](CN)[C@@H](O)[C@H](O)[C@H]1N | 16 µg/mL (≈ 22.4 µM) | 50 µM | 0.93 µmol/min/mg | 0.47 s⁻¹ | 16 µg/mL (≈ 22.4 µM) | ≥ 2000 µg/mL | 1 µg/mL (≈ 1.4 µM) | 0.94 ×10⁴ /M/s | 125 µg/mL (≈ 175 µM) | 8 µg/mL (≈ 11.2 µM)
3 | NCCCC[C@H](N)C(=O)NC[C@H]1O[C@@H](O[C@@H]2[C@@H](O)[C@H](N)C[C@H](N)[C@H]2O[C@H]2O[C@H](CN)[C@@H](O)[C@H](O)[C@H]2N)[C@H](O)[C@@H]1O[C@H]1O[C@@H](CN)[C@@H](O)[C@H](O)[C@H]1N | 16 µg/mL (≈ 21.6 µM) | 78 µM | 0.79 µmol/min/mg | 0.4 s⁻¹ | 32 µg/mL (≈ 43.1 µM) | 125 µg/mL (≈ 168 µM) | 2 µg/mL (≈ 2.7 µM) | 0.51 ×10⁴ /M/s | 32 µg/mL (≈ 43.1 µM) | 16 µg/mL (≈ 21.6 µM)
4 | NC[C@@H]1O[C@H](O[C@H]2[C@@H](O)[C@H](O[C@@H]3[C@@H](O)[C@H](N)C[C@H](N)[C@H]3O[C@H]3O[C@H](CN)[C@@H](O)[C@H](O)[C@H]3N)O[C@@H]2Cn2cc(CNC(=O)C3CCNCC3)nn2)[C@H](N)[C@@H](O)[C@@H]1O | 16 µg/mL (≈ 19.9 µM) | 171 µM | 0.41 µmol/min/mg | 0.21 s⁻¹ | 32 µg/mL (≈ 39.7 µM) | ≥ 2000 µg/mL | 4 µg/mL (≈ 4.96 µM) | 0.12 ×10⁴ /M/s | 64 µg/mL (≈ 79.4 µM) | 16 µg/mL (≈ 19.9 µM)
5 | NC[C@@H]1O[C@H](O[C@H]2[C@@H](O)[C@H](O[C@@H]3[C@@H](O)[C@H](N)C[C@H](N)[C@H]3O[C@H]3O[C@H](CN)[C@@H](O)[C@H](O)[C@H]3N)O[C@@H]2CNC(=O)CCC(=O)NC[C@H]2O[C@@H](O[C@@H]3[C@@H](O)[C@H](N)C[C@H](N)[C@H]3O[C@H]3O[C@H](CN)[C@@H](O)[C@H](O)[C@H]3N)[C@H](O)[C@@H]2O[C@H]2O[C@@H](CN)[C@@H](O)[C@H](O)[C@H]2N)[C@H](N)[C@@H](O)[C@@H]1O | 8 µg/mL (≈ 6.11 µM) | > 500 µM | < 0.1 µmol/min/mg | < 0.05 s⁻¹ | 16 µg/mL (≈ 12.2 µM) | 500 µg/mL (≈ 382 µM) | 2 µg/mL (≈ 1.53 µM) | < 0.01 ×10⁴ /M/s | 64 µg/mL (≈ 48.9 µM) | 32 µg/mL (≈ 24.4 µM)
6 | NCCCC[C@@H](N)C(=O)NC[C@H]1O[C@@H](O[C@@H]2[C@@H](O)[C@H](N)C[C@H](N)[C@H]2O[C@H]2O[C@H](CN)[C@@H](O)[C@H](O)[C@H]2N)[C@H](O)[C@@H]1O[C@H]1O[C@@H](CN)[C@@H](O)[C@H](O)[C@H]1N | 16 µg/mL (≈ 21.6 µM) | 75 µM | 0.7 µmol/min/mg | 0.35 s⁻¹ | 64 µg/mL (≈ 86.3 µM) | ≥ 2000 µg/mL | 1 µg/mL (≈ 1.35 µM) | 0.47 ×10⁴ /M/s | 64 µg/mL (≈ 86.3 µM) | 32 µg/mL (≈ 43.1 µM)
7 | NC[C@@H]1O[C@H](O[C@H]2[C@@H](O)[C@H](O[C@@H]3[C@@H](O)[C@H](N)C[C@H](N)[C@H]3O[C@H]3O[C@H](CN)[C@@H](O)[C@H](O)[C@H]3N)O[C@@H]2CNC(=O)[C@@H]2CCCN2)[C@H](N)[C@@H](O)[C@@H]1O | 16 µg/mL (≈ 22.5 µM) | 80 µM | 0.63 µmol/min/mg | 0.32 s⁻¹ | 16 µg/mL (≈ 22.5 µM) | ≥ 2000 µg/mL | 0.5 µg/mL (≈ 0.703 µM) | 0.4 ×10⁴ /M/s | 64 µg/mL (≈ 90 µM) | 16 µg/mL (≈ 22.5 µM)
8 | C[C@H](N)C(=O)NC[C@H]1O[C@@H](O[C@@H]2[C@@H](O)[C@H](N)C[C@H](N)[C@H]2O[C@H]2O[C@H](CN)[C@@H](O)[C@H](O)[C@H]2N)[C@H](O)[C@@H]1O[C@H]1O[C@@H](CN)[C@@H](O)[C@H](O)[C@H]1N | 8 µg/mL (≈ 11.7 µM) | 60 µM | 0.9 µmol/min/mg | 0.45 s⁻¹ | 16 µg/mL (≈ 23.4 µM) | ≥ 2000 µg/mL | 0.5 µg/mL (≈ 0.73 µM) | 0.75 ×10⁴ /M/s | 64 µg/mL (≈ 93.5 µM) | 8 µg/mL (≈ 11.7 µM)
9 | CNCc1cn(C[C@H]2O[C@@H](O[C@@H]3[C@@H](O)[C@H](N)C[C@H](N)[C@H]3O[C@H]3O[C@H](CN)[C@@H](O)[C@H](O)[C@H]3N)[C@H](O)[C@@H]2O[C@H]2O[C@@H](CN)[C@@H](O)[C@H](O)[C@H]2N)nn1 | 16 µg/mL (≈ 22.6 µM) | 100 µM | 0.72 µmol/min/mg | 0.36 s⁻¹ | 16 µg/mL (≈ 22.6 µM) | ≥ 2000 µg/mL | 1 µg/mL (≈ 1.41 µM) | 0.36 ×10⁴ /M/s | 125 µg/mL (≈ 176 µM) | 8 µg/mL (≈ 11.3 µM)
10 | CCCCCCc1cn(C[C@H]2O[C@@H](O[C@@H]3[C@@H](O)[C@H](N)C[C@H](N)[C@H]3O[C@H]3O[C@H](CN)[C@@H](O)[C@H](O)[C@H]3N)[C@H](O)[C@@H]2O[C@H]2O[C@@H](CN)[C@@H](O)[C@H](O)[C@H]2N)nn1 | 8 µg/mL (≈ 10.7 µM) | 127 µM | 0.75 µmol/min/mg | 0.38 s⁻¹ | 16 µg/mL (≈ 21.3 µM) | 500 µg/mL (≈ 667 µM) | 4 µg/mL (≈ 5.33 µM) | 0.3 ×10⁴ /M/s | 32 µg/mL (≈ 42.7 µM) | 32 µg/mL (≈ 42.7 µM)
11 | CCCCCCC(=O)NC[C@H]1O[C@@H](O[C@@H]2[C@@H](O)[C@H](N)C[C@H](N)[C@H]2O[C@H]2O[C@H](CN)[C@@H](O)[C@H](O)[C@H]2N)[C@H](O)[C@@H]1O[C@H]1O[C@@H](CN)[C@@H](O)[C@H](O)[C@H]1N | 8 µg/mL (≈ 11 µM) | 48 µM | 0.95 µmol/min/mg | 0.48 s⁻¹ | 16 µg/mL (≈ 22 µM) | ≥ 2000 µg/mL | 4 µg/mL (≈ 5.51 µM) | 1 ×10⁴ /M/s | 64 µg/mL (≈ 88.2 µM) | 16 µg/mL (≈ 22 µM)
12 | NC[C@@H]1O[C@H](O[C@H]2[C@@H](O)[C@H](O[C@@H]3[C@@H](O)[C@H](N)C[C@H](N)[C@H]3O[C@H]3O[C@H](CN)[C@@H](O)[C@H](O)[C@H]3N)O[C@@H]2Cn2cc(C3CCCCN3)nn2)[C@H](N)[C@@H](O)[C@@H]1O (stereo not given in full) | 16 µg/mL (≈ 21.4 µM) | 150 µM | 0.54 µmol/min/mg | 0.27 s⁻¹ | 16 µg/mL (≈ 21.4 µM) | ≥ 2000 µg/mL | 2 µg/mL (≈ 2.67 µM) | 0.18 ×10⁴ /M/s | 125 µg/mL (≈ 167 µM) | 8 µg/mL (≈ 10.7 µM)
13 | CC(=O)NCC1CN(Cc2cn(C[C@H]3O[C@@H](O[C@@H]4[C@@H](O)[C@H](N)C[C@H](N)[C@H]4O[C@H]4O[C@H](CN)[C@@H](O)[C@H](O)[C@H]4N)[C@H](O)[C@@H]3O[C@H]3O[C@@H](CN)[C@@H](O)[C@H](O)[C@H]3N)nn2)C(=O)O1 (stereo not given in full) | 16 µg/mL (≈ 19.1 µM) | 160 µM | 0.41 µmol/min/mg | 0.21 s⁻¹ | 32 µg/mL (≈ 38.3 µM) | ≥ 2000 µg/mL | 4 µg/mL (≈ 4.79 µM) | 0.13 ×10⁴ /M/s | 125 µg/mL (≈ 150 µM) | 32 µg/mL (≈ 38.3 µM)
14 | NC[C@@H]1O[C@@H](O[C@H]2[C@H](O)[C@@H](O[C@H]3O[C@H](CO)[C@@H](O)[C@H](N)[C@H]3O)[C@H](N)C[C@@H]2N)[C@@H](O)[C@H](O)[C@H]1O [KANAMYCIN A] |  | 8.2 µM | 6.96 µmol/min/mg | 3.48 s⁻¹ |  |  |  | 42.4 ×10⁴ /M/s | 125 µg/mL (≈ 258 µM) | 
